# How the values were obtained:
# Type in all cases: functional
# [1] = Ratio is IC50 vales of medial perforant path (MPP) to that of lateral perforant path (LPP)
# Summary of the method: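 Ratio of MPP to LPP IC50 values from rat hippocampal slice field-potential recordings. Dentate molecular layer recorded, middle third (MPP) and outer third (LPP), at 34 °C. Concentration doubled every 4 min. Each IC50 is a weighted mean taken from fractional-response versus log-concentration curves.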
# [2] = species on record: Rattus norvegicus; assay: Inhibitory activity against Hippocampal Excitatory Neurotransmission using medial perforant path (MPP) in rat hippocamapl slice Tested as racemic mixtures
# Summary of the method: (§1)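 Rat transverse hippocampal slices (450 μm) from urethane-anesthetized animals, held in oxygenated bicarbonate medium, pH 7.4. Recording in a microperfusion chamber at 34 °C. Field potentials in the dentate molecular layer: outer third for LPP, middle third for MPP. Placement checked with L-AP4. Drug started at threshold and doubled every 4 min. IC50 taken from fractional response versus log concentration, as a weighted mean.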
# [3] = species on record: Rattus norvegicus; assay: Inhibitory activity against Hippocampal Excitatory Neurotransmission using lateral perforant path (LPP)in rat hippocamapl slice Tested as racemic mixtures; summary of the method: as §1
# [4] = Rattus norvegicus, Perforant path
Compound,Ratio [1],"IC50 [2, 4]","IC50 [3, 4]",IC50 [2],IC50 [3]
N[C@@H](CCP(=O)(O)O)C(=O)O,18,–,–,–,–
N[C@]1(C(=O)O)CC[C@H](P(=O)(O)O)C1,31,1850 µM,130 µM,–,–
N[C@]1(C(=O)O)CC[C@@H](P(=O)(O)O)C1,2.5,2400 µM,960 µM,–,–
NC1(C(=O)O)CC1CP(=O)(O)O (stereo in doubt; 6),4.8,–,17 µM,81 µM,–
NC1(C(=O)O)CC1CP(=O)(O)O (stereo in doubt; 5),88,–,–,1580 µM,18 µM
